The test system of assay [1] is HeLa. Briefly: Phototoxicity against HeLa cells assessed as photo-induced growth inhibition after 48 hrs by MTT assay. The assay is classed as functional, cell-based, Homo sapiens. The method in brief:
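HeLa cells pre-incubated 1 h with a range of porphyrin concentrations. Without washing, cells were irradiated 1 h with a fluorescent lamp (530–620 nm; 0.44 mW/cm², 1.6 J/cm²). They were then incubated 48 h at 37 °C, and survival fraction was read by MTT. Non-irradiated cells served as dark controls.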

For assay [2], the system named is HeLa. The assay is described as follows: Induction of apoptosis in HeLa cells assessed as accumulation at subG1 phase by FACS flow cytometry. The assay is classed as functional, cell-based. Particulars: Homo sapiens. The method in brief:
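HeLa cells treated with 0, 4.6, 9.2, 18.4, 27.6 or 36.8 μM porphyrin, then stained with propidium iodide. The sub-G1 population was measured from DNA content histograms by FACS flow cytometry and taken as apoptotic cells. Values are means ± S.D.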
On the technique in general: Flow cytometry measures light scatter and fluorescence of single cells or particles in a stream.

Assay [3] deals with HeLa. Briefly: Cytotoxicity in HeLa cells assessed as PDT-induced ROS generation after 2 hrs by flow cytometry. Particulars: Homo sapiens. The assay is classed as functional, cell-based. The method in brief:
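HeLa cells exposed to porphyrins at […] for 2 h, then irradiated with visible light. Intracellular ROS probed with 2,7-dichlorofluorescin (DCF). DCF fluorescence read by flow cytometry after 2 h of porphyrin treatment. Untreated cells served as baseline.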

The mark [4] stands for this setting: Homo sapiens, HeLa, light or radiation study, 48 h.

Our source for the IC50 and Activity values is ChEMBL document CHEMBL1147929, “Synthesis and in vitro photodynamic activities of water-soluble fluorinated tetrapyridylporphyrins as tumor photosensitizers” (Bioorg Med Chem Lett, 2007).

The source made the active and inactive calls. The rule behind the calls is not given here.

As to `C[n+]1ccc(-c2c3nc(c(-c4cc[n+](C)cc4F)c4ccc([nH]4)c(-c4cc[n+](C)cc4F)c4nc(c(-c5cc[n+](C)cc5F)c5ccc2[nH]5)C=C4)C=C3)c(F)c1`, the IC50 – broadly, the concentration that gives 50% inhibition – with HeLa [1] (setting [4]) amounted to 40000 nM. Also, the Activity entry with HeLa [2] was “Dose-dependent effect”. In addition, the result in the assay on HeLa [3] was Active.
Consider `C[n+]1ccc(-c2c3nc(c(-c4cc[n+](C)cc4)c4ccc([nH]4)c(-c4cc[n+](C)cc4)c4ccc([nH]4)c(-c4cc[n+](C)cc4)c4nc2C=C4)C=C3)cc1`, for which the result with HeLa [3] was Active.
`C[n+]1ccc(-c2c3nc(c(-c4cc[n+](C)cc4)c4ccc([nH]4)c(-c4cc[n+](C)cc4)c4nc(c(-c5cc[n+](C)cc5)c5ccc2[nH]5)C=C4)C=C3)cc1`: in the assay with HeLa [1] (setting [4]), the IC50 came out at 3000 nM.
Regarding `C[n+]1cc(F)c(-c2c3nc(c(-c4c(F)c[n+](C)cc4F)c4ccc([nH]4)c(-c4c(F)c[n+](C)cc4F)c4nc(c(-c5c(F)c[n+](C)cc5F)c5ccc2[nH]5)C=C4)C=C3)c(F)c1`, the IC50 with HeLa [1] (hela) is 870 nM. The result in the assay on HeLa [3] was Active.
For `C[n+]1cccc(-c2c3nc(c(-c4ccc[n+](C)c4F)c4ccc([nH]4)c(-c4ccc[n+](C)c4F)c4nc(c(-c5ccc[n+](C)c5F)c5ccc2[nH]5)C=C4)C=C3)c1F`, the IC50 with HeLa [1] (hela) was found to be 1100 nM. Also, the Activity result in the assay with HeLa [2] was “Dose-dependent effect”. Also, the result with HeLa [3] was Active.
